High-throughput results: PubChem, several laboratories
Rows were chosen to be rich in hits. Some 2.6% of all compounds tested hit in one or more screens of this group.
Scp-1 inhibitor: blocks human Scp-1 phosphatase activity | Q9GZU7 | Recombinant Scp1, phosphopeptide, malachite green phosphate absorbance | AID 493091 | inhibition, % at 20 µM | actives 0.88% (n = 340,000);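 active means inhibition above about 50% at 20 µM, limit read from the data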;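 further: plate controls were DMSO wells with enzyme for no effect and wells lacking enzyme for full effect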
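Test system: SCP-1 phosphatase catalytic domain, residues 76-261 | Compound dosing: One concentration, 20 µM, with 1.0% DMSO | Schedule: 45 min room-temperature reaction, 5 min colour, 30 min stabiliser | Detection: Absorbance at 630 nm | Read-out basis: % inhibition of SCP-1 phosphate liberation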
STEP inh: inhibitors of human striatal-enriched phosphatase STEP. P54829. recombinant STEP, OMFP fluorogenic substrate, fluorescence. inhibition, % at 20 µM. actives 0.25% (n = 360,000). AID 588621;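 active means inhibition at 20 µM, scaled per plate between control wells, above about 37%, limit read from the data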;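 further: 0% = DMSO with enzyme and substrate and 100% = substrate only without enzyme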
Target sequence (P54829 whole entry, looked up): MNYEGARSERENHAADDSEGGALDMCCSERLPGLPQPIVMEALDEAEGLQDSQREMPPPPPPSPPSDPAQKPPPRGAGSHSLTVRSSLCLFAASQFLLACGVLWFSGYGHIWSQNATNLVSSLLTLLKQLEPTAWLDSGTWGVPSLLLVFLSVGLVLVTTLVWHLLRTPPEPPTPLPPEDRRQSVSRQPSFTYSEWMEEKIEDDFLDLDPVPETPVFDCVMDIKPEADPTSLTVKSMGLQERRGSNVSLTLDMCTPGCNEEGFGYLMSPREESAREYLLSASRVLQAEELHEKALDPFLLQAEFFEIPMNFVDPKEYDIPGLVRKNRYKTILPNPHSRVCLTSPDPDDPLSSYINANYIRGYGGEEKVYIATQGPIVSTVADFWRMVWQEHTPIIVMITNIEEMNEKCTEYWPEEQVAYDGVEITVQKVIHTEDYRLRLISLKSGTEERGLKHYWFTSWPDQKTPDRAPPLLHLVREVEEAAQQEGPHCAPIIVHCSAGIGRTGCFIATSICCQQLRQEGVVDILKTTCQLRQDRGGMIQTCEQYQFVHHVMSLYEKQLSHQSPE
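System: isolated STEP enzyme; schedule: 20 min enzyme reaction at room temperature, protected from light; medium: Bis-Tris buffer pH 6.0, 2.5 mM DTT, 0.005% Tween 20; signal: fluorescence, 480/540 nm; dosing: single compound dose of 20 µM, 1% DMSO final; also added: OMFP substrate, 25 µM final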
LMPTP block: blocks human LMPTP phosphatase. recombinant LMPTP-A, OMFP fluorogenic substrate, fluorescence intensity. P24666. inhibition, % at 20 µM. actives 0.22% (n = 360,000);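 active means compounds that cut the enzyme signal by at least half of the control window in the single-dose screen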;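 further: plate controls were DMSO wells with enzyme plus substrate for no effect and substrate without enzyme for full effect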
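Test system – LMPTP-A enzyme · Amount – LMPTP-A at 0.625 nM final in the reaction · Buffer or medium – Bis-Tris pH 6.0, DTT, detergent · Reagent – OMFP 400 µM · Doses – single 20 µM dose · Schedule – reaction 50 min, room temperature, dark · Detection – fluorescence intensity of OMFP turnover product · Evaluation – percent inhibition versus substrate-only and uninhibited controls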
rCAG RNA binder: binds r(CAG) RNA repeats; inhibition, % at 3 µM; actives 1.3% (n = 370,000); AID 651821; r(CAG) RNA repeat, TO-PRO-1 dye displacement fluorescence;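 active means inhibition above the plate cutoff, the mean of all test compounds on that plate plus 3 SD, cut at about 35% in these data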;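 further: 0% = DMSO alone and 100% = 100 µM mitoxantrone as full dye displacement; higher means more dye released from RNA so lower well fluorescence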
NadD block: NadD (S. aureus) enzyme inhibition | inhibition, % at 20 µM | actives 0.78% (n = 360,000) | purified NadD enzyme, colorimetric absorbance read-out; in the data active means inhibition above about 26%
rCAG binder conf: r(CAG) RNA repeat binding, confirmation | shares compounds with rCAG RNA binder | TO-PRO-1 dye displacement fluorescence | inhibition, % at 3 µM | actives 70% (n = 4,300);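 active means inhibition above a per-plate cutoff, the mean inhibition of sample wells plus 3 SD, cut at about 35% in these data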;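 further: loss of TO-PRO-1 fluorescence as compound displaces dye from 1x1 AA loop RNA; 0% = DMSO only wells and 100% = 100 µM mitoxantrone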
dCAG dye counter: DNA CAG dye complex inhibition counter-screen | d(CAG) DNA oligo TO-PRO-1 dye displacement, fluorescence | actives 94% (n = 4,300) | shares compounds with rCAG RNA binder | inhibition, % at 3 µM;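 active means inhibition above its plate's cutoff, the mean test-well inhibition plus 3 SD, cut at about 4.8% in these data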;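 further: 0% = DNA dye mix with DMSO and 100% = 100 µM mitoxantrone; hits displace the dye from DNA and so lower well fluorescence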
DNA CAG DR: counter-screen for rCAG binders: inhibitors of DNA CAG TO-PRO-1 complex | shares compounds with rCAG RNA binder | DNA CAG/GTC duplex TO-PRO-1 dye displacement fluorescence | IC50, µM | actives 20% (n = 250) | AID 686960; in the data active means IC50 below about 10 µM
The depositor's hits bear a star; i = inactive; . = no result shown.

SMILES	Scp-1 inhibitor	STEP inh	LMPTP block	rCAG RNA binder	NadD block	rCAG binder conf	dCAG dye counter	others
COc1cc(/C=C2/SC(=S)N(CC(=O)O)C2=O)ccc1OC(=O)c1cccs1	26	0	4	60*	5	72*	34*	DNA CAG DR=i
CC1(C)CC(=O)C(C2C3=C(CC(C)(C)CC3=O)OC3=C2C(=O)CC(C)(C)C3)=C(O)C1	-3	-5	-1	44*	3	2	1
CC(COc1ccc(S(C)(=O)=O)cc1)CN1CCC(C(O)(c2ccccc2)c2ccccc2)CC1 (centres undefined)	.	.	.	1	.	.	.
CC(=O)N1CCCN(S(=O)(=O)c2ccc3c(c2)oc(=O)n3C)CC1	.	.	.	0	.	.	.
O=C(COC(=O)c1cc(S(=O)(=O)Nc2ccccc2Cl)ccc1O)Nc1nc2ccccc2s1	-11	-2	1	43*	10	69*	31*
Cc1[nH]n(-c2ccccc2)c(=O)c1C=Nc1cnc2ccccc2c1	9	-1	1	4	-9	.	.
Cc1c(C(=O)N(C)C)sc(NC(=O)c2cc([N+](=O)[O-])cc([N+](=O)[O-])c2)c1C#N	0	3	1	56*	1	37*	9.9*
COc1ccc(Cl)cc1NC(=S)N(Cc1ccc(C(=O)O)cc1)Cc1ccc(OC)c(OC)c1	-2	4	0	50*	-9	48*	15*
COC(=O)c1sc(-c2ccc(C(C)(C)C)cc2)cc1NC(=O)COCC(=O)O	-11	8	3	64*	-8	73*	31*	DNA CAG DR=9.1*
O=C(Nc1ccccc1C(=O)O)c1cccc(N2C(=O)c3ccccc3C2=O)c1	-10	2	-2	35*	-8	18	1
O=C(Nc1ccc(Cl)cc1C(=O)O)c1ccc2c(c1)C(=O)N(Cc1ccco1)C2=O	22	5	2	86*	7	88*	75*
COc1ccc(/C(C)=N/NC(=O)c2ccncc2)cc1	-8	-3	0	3	-6	.	.
Cc1onc(-c2ccccc2Cl)c1C(=O)Nc1nnc(-c2cccc([N+](=O)[O-])c2)s1	-14	1	1	42*	5	34	7.4*
COc1cccc(-c2nnc(SCc3cc(C)ccc3C)n2Cc2ccco2)c1	.	.	.	4	.	.	.
CCOc1cc(/C=C2/SC(=O)N(CC(=O)N3CCc4ccccc4C3)C2=O)ccc1OCC(=O)O	3	2	-1	57*	21	60*	21*
Cc1nc2ccc(NC(=O)c3cc(Cl)ccc3F)cc2c(=O)[nH]1	.	.	.	1	.	.	.
CN(CC(=O)Nc1cccc(F)c1)C(=O)c1ccc(N2C(=O)c3ccccc3C2=O)cc1	-2	-3	1	1	0	.	.
Cc1cc(C)cc(N(CC(=O)Nc2ccc(Br)cc2)S(=O)(=O)c2c(C)[nH]c(=O)[nH]c2=O)c1	-11	-4	1	51*	7	42*	9.2*
COc1cc(NS(=O)(=O)c2ccc(NC(C)=O)cc2)nc(OC)n1	-4	0	-1	0	-3	.	.
COc1ccc(-c2csc(NC(=O)c3c(OC)cccc3OC)n2)cc1	-4	2	1	12	3	.	.
COC(=O)[C@]12CCCCC=C1N(Cc1ccc(OC)cc1)C(=O)[C@@H]2CC(=O)NCc1ccccc1	.	.	.	5	.	.	.
N#C/C(N=Nc1ccccc1O)=N\Nc1ccccc1O	-6	11	9	57*	-4	74*	29*
Cc1ccnc2nc(C(=O)OCC(=O)c3ccc(NC(=O)CC(C)C)cc3)nn12	27	1	2	17	6	.	.
Cc1nc(Nc2nc(CSc3nc4ccccc4[nH]3)cc(=O)[nH]2)nc2ccccc12	-5	2	24	41*	27	32	21*
Cc1ccc(C)c(NC(=O)c2ccccc2Sc2ccc([N+](=O)[O-])cc2Cl)c1	-10	3	1	1	5	.	.
SMILES	Scp-1 inhibitor	STEP inh	LMPTP block	rCAG RNA binder	NadD block	rCAG binder conf	dCAG dye counter	others
COc1ccc(-c2nnc(SCC(=O)Nc3ccc4cn[nH]c4c3)n2Cc2ccco2)cc1	.	.	.	6	.	.	.
O=C(/C=C/c1ccco1)NCC(=O)N/N=C/c1ccc(Cl)cc1	1	0	-1	1	-9	.	.
CCCC[C@H](C(=O)N(C)c1ccccc1)[C@@H](O)c1ccc2ccccc2c1	.	.	.	2	.	.	.
Cc1cc(=O)n2[nH]c(-c3ccc(F)cc3)cc2n1	0	5	2	3	-2	.	.
COc1ccc(-c2csc(Nc3ccc(S(=O)(=O)Nc4cc(C)on4)cc3)n2)cc1C	-8	-3	4	93*	20	82*	43*
CC(C)CCN1C(=O)c2ccc(C(=O)Nc3ccc(Br)cc3C(=O)O)cc2C1=O	26	0	3	63*	22	79*	73*
O=C(CCN1C(=O)/C(=C/c2ccccc2)SC1=S)NNC(=O)c1ccncc1	-1	2	-1	1	7	.	.
COc1ccc(C2CC(=O)C(c3ccccc3)=CN2Cc2ccccc2)cc1 (centres undefined)	.	.	.	5	.	.	.
COC(=O)C1CCCN(C(=O)C2CCN(S(=O)(=O)c3ccccc3[N+](=O)[O-])CC2)C1 (centres undefined)	.	.	.	5	.	.	.
COc1cccc(-c2nnc(SCC(=O)Nc3ccc(OCc4ccccc4)cc3)n2Cc2ccco2)c1	.	.	.	10	.	.	.
COC(=O)C[C@H]1CC[C@@H]2[C@H](COc3ccc(NC(=O)c4ccccc4OC)cc3C(=O)N2C)O1	.	.	.	-1	.	.	.
COc1ccccc1-n1cc(C(=O)c2cc(Cl)ccc2O)cc(C#N)c1=O	5	5	1	13	3	.	.
COc1ccccc1/C=N/NC(=O)c1ccccc1NS(=O)(=O)c1ccc(C)cc1	-8	-1	-2	39*	-1	45*	14*
